pIC50: −log10 of the molar value.
Key:
PC-3 = test: Cytotoxicity against human PC3 cells by resazurin reduction test; format: functional, cell-based
Summary of the method: (§1)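 Cells seeded at 5 × 10³ per well and allowed to adhere 16 h. Compounds are made up from DMSO stocks, with DMSO held at 0.5% (v/v) at every concentration, and added as a 4× solution in MEM. Continuous exposure lasts 48 h. Resazurin at 25 µg/mL in MEM without serum or phenol red is then given for 1 h at 37 °C, 5% CO₂. Fluorescence is read at ex 530/em 590 nm. IC50 comes from the blank-subtracted concentration–response curve, expressed as percent of control wells.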

MCF7 = test: Cytotoxicity against human MCF7 cells by resazurin reduction test; format: functional, cell-based; summary of the method: as §1
L929 [1] = test: Effect on oxidative stress in mouse L929 cells assessed as glutathione depletion at 50 uM after 4 hrs; format: functional
Summary of the method: (§2)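 L929 cells seeded at 5 × 10³ per well and grown 48 h to about 90% confluence. Treatment runs in HBSS/15 mM Hepes pH 7.4 for 4 h at 37 °C. Cells are then washed and incubated 15 min with 7.5 µM monochlorobimane before the fluorescence read. Depletion counts as significant below 80% of control. Positive control is 100 µM diethylmaleate.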

[2] = Cytotoxicity against human M4Beu cells by resazurin reduction test; format: functional, cell-based; summary of the method: as §1
DLD-1 = test: Cytotoxicity against human DLD1 cells by resazurin reduction test; format: functional, cell-based; summary of the method: as §1
[3] = Cytotoxicity against human primary fibroblasts by resazurin reduction test; format: cell-based; conditions: Fibroblast; summary of the method: as §1
PA-1 = test: Cytotoxicity against human PA1 cells by resazurin reduction test; format: functional, cell-based; summary of the method: as §1
L929 [4] = test: Growth inhibition in mouse L929 cells after 48 hrs; format: functional; set-up: concentration or dose not given beside the values
A549 = test: Cytotoxicity against human A549 cells by resazurin reduction test; format: functional, cell-based; summary of the method: as §1
L929 [5] = test: Effect on oxidative stress in mouse L929 cells assessed as ROS production at 6.25 uM after 4 hrs by 2',7'-dichlorofluorescein-diacetate assay; format: functional
Summary of the method: (§3)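 L929 cells seeded at 5 × 10³ per well and grown 48 h to about 90% confluence. Cells are loaded with 20 µM DCFH-DA in HBSS/15 mM Hepes pH 7.4 for 1 h at 37 °C, washed, then treated in the same buffer at 37 °C. Fluorescence is read after 4 h at 485/530 nm and expressed as percent of control. Above 150% counts as significant; 100 µM tert-butyl hydroperoxide serves as positive control.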

L929 [6] = test: Effect on oxidative stress in mouse L929 cells assessed as ROS production at 12.5 uM after 4 hrs by 2',7'-dichlorofluorescein-diacetate assay; format: functional; summary of the method: as §3
L929 [7] = test: Effect on oxidative stress in mouse L929 cells assessed as cytolysis at 50 uM after 4 hrs by calcein-AM assay; format: functional
Summary of the method: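 L929 cells seeded at 5 × 10³ per well and grown 48 h to about 90% confluence. Cells are washed with HBSS/Hepes, then exposed 4 h at 37 °C in complete medium with 0.5% DMSO vehicle, in triplicate. Tween 80 is the lysis control. Detached cells are checked by microscopy, then 4 µM calcein-AM is added for 1 h and read at ex 485/em 530 nm. Percent intact cells = (sample − 100%-lysis background)/(vehicle − background) × 100.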

L929 [8] = test: Effect on oxidative stress in mouse L929 cells assessed as glutathione depletion at 6.25 uM after 4 hrs; format: functional; summary of the method: as §2
L929 [9] = test: Effect on oxidative stress in mouse L929 cells assessed as ROS production at 25 uM after 4 hrs by 2',7'-dichlorofluorescein-diacetate assay; format: functional; summary of the method: as §3

Row | SMILES | pIC50 (PC-3) | pIC50 (MCF7) | Activity (L929 [1]) | pIC50 [2] | pIC50 (DLD-1) | pIC50 [3] | pIC50 (PA-1) | inhibition (INH) (L929 [4]) | pIC50 (A549) | Activity (L929 [5]) | Activity (L929 [6]) | Activity (L929 [7]) | Activity (L929 [8]) | Activity (L929 [9])
1 | CC(=O)OC[C@H]1O[C@@H](NC(=O)CCNC(=O)CCCc2ccc(N(CCCl)CCCl)cc2)[C@H](F)[C@@H](OC(C)=O)[C@@H]1OC(C)=O | 5.43 | 4.89 | <=80% | 4.82 | 4.96 | 5.15 | 6.62 | 50% | 5.04 |  |  |  |  | 
2 | CC(=O)OC[C@H]1O[C@@H](Oc2ccc(NC(=O)CNC(=O)CCCc3ccc(N(CCCl)CCCl)cc3)cc2)[C@H](F)[C@@H](OC(C)=O)[C@@H]1OC(C)=O | 5.10 | 4.85 |  | 4.85 | 5.22 | 4.80 | 5.80 | 40% | 5.00 |  |  |  |  | 
3 | CC(=O)OC[C@H]1O[C@@H](NC(=O)CCCNC(=O)CCCc2ccc(N(CCCl)CCCl)cc2)[C@H](F)[C@@H](OC(C)=O)[C@@H]1OC(C)=O | 5.52 | 4.92 |  | 5.05 | 5.05 | 5.39 | 6.57 | 50% | 4.89 | >=150% |  |  |  | 
4 | CC(=O)OC[C@H]1O[C@@H](NC(=O)NCCCc2ccc(N(CCCl)CCCl)cc2)[C@H](F)[C@@H](OC(C)=O)[C@@H]1OC(C)=O | 5.40 | 4.58 |  | 4.57 | 5.15 | 4.89 | 6.22 | 40% | 5.10 |  | >=150% |  |  | 
5 | CC(=O)OC[C@H]1O[C@@H](NC(=O)c2ccc(NC(=O)CCCc3ccc(N(CCCl)CCCl)cc3)cc2)[C@H](F)[C@@H](OC(C)=O)[C@@H]1OC(C)=O | 5.85 | 5.30 | <=80% | 5.15 | 5.52 | 5.40 | 6.52 | 50% | 5.57 |  |  | <=80% |  | 
6 | CC(=O)OC[C@H]1O[C@@H](Oc2ccc(NC(=O)CCCc3ccc(N(CCCl)CCCl)cc3)cc2)[C@H](F)[C@@H](OC(C)=O)[C@@H]1OC(C)=O | 4.96 | 4.59 |  | < 4.30 | 5.00 | < 4.30 | 6.12 |  | 5.72 |  |  |  | <=80% | 
7 | CC(=O)OC[C@H]1O[C@@H](NC(=O)CNC(=O)CCCc2ccc(N(CCCl)CCCl)cc2)[C@H](F)[C@@H](OC(C)=O)[C@@H]1OC(C)=O | 5.00 | 5.10 |  | 5.17 | 5.40 | 5.39 | 6.00 | 70% | 5.30 |  |  |  |  | >=150%
8 | CC(=O)OC[C@H]1O[C@@H](NC(=O)CCCc2ccc(N(CCCl)CCCl)cc2)[C@H](F)[C@@H](OC(C)=O)[C@@H]1OC(C)=O | 5.36 | 4.57 |  | 4.57 | 5.15 | 4.96 | 5.89 |  | 5.27 |  |  |  |  | 
9 | O=C(O)CCCc1ccc(N(CCCl)CCCl)cc1 [CHLORAMBUCIL] |  | < 4.00 |  | < 4.00 | 4.33 | 4.00 | 5.55 | 30% | 4.37 | >=150% |  |  | <=80% | 

Reference: ChEMBL document CHEMBL1157206 (Bioorg Med Chem, 2008)
